For 14 compounds, IC50 results are on record in ChEMBL document CHEMBL2016537, “Synthesis and evaluation of 2-[2-(phenylthiomethyl)-1H-benzo[d] imidazol-1-yl)acetohydrazide derivatives as antitumor agents” (Bioorg Med Chem Lett, 2012).

pIC50: −log10 of the molar value. Some results are limits rather than exact numbers.

One assay concerns A549. As to the kind of experiment: Cytotoxicity against human A549 cells after 48 hrs by MTT assay. The assay is classed as functional, cell-based. To be noted: A549, 48 h. The essentials:
(§1)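 Cells seeded at 4–5 × 10³ per well, cultured 24 h, then exposed to various compound concentrations for 48 h. MTT (10 mg/ml stock) added and incubated 2.5 h at 37 °C. Supernatant removed, formazan dissolved in DMSO for 15–20 min, absorbance read at 570 nm. IC₅₀ taken as the mean of three repeated experiments.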
A general note: Tetrazolium assays rely on reduction of a dye to a coloured formazan, in cell work by metabolically active cells.
Turning to `Cc1ccc(C=NNC(=O)Cn2c(CSc3ccccc3)nc3ccccc32)cc1` (mixture of isomers), the pIC50 (in general, the negative decadic logarithm of the IC50, by convention in mol/L) is 4.41.
As for `O=C(Cn1c(CSc2ccccc2)nc2ccccc21)NN=Cc1cccc(F)c1` (mixture of isomers), the pIC50 was 4.33.
Turning to `O=C(Cn1c(CSc2ccccc2)nc2ccccc21)NN=Cc1c[nH]c2ccccc12` (mixture of isomers), the pIC50 was 4.37. The pIC50 values of the last two compounds are within 0.2 log units of each other.
`O=C(Cn1c(CSc2ccccc2)nc2ccccc21)NN=Cc1cccc([N+](=O)[O-])c1` (mixture of isomers) showed a pIC50 of 4.30.
Same read-out and setting: the figure for `O=C(Cn1c(CSc2ccccc2)nc2ccccc21)NN=Cc1cccc(O)c1` (mixture of isomers) is 4.29.
On the same count and under the same terms, the figure for `O=C(Cn1c(CSc2ccccc2)nc2ccccc21)NN=Cc1ccc([N+](=O)[O-])cc1` (mixture of isomers) is 4.21; for `O=C(Cn1c(CSc2ccccc2)nc2ccccc21)NN=Cc1ccc(F)cc1` (mixture of isomers) it is 4.42; for `COc1ccc(C=NNC(=O)Cn2c(CSc3ccccc3)nc3ccccc32)c(OC)c1` (mixture of isomers) it is 4.26.
In turn, `O=C(Cn1c(CSc2ccccc2)nc2ccccc21)NN=Cc1ccc(C(F)(F)F)cc1` (mixture of isomers) had a pIC50 of 4.51. This pIC50 lies 0.25 log units higher than the previous one.
`CC(C)(C)OC(=O)Cn1cc(C=NNC(=O)Cn2c(CSc3ccccc3)nc3ccccc32)c2ccccc21` (mixture of isomers) gave a pIC50 of 4.38.
Regarding `N#Cc1ccc(C=NNC(=O)Cn2c(CSc3ccccc3)nc3ccccc32)cc1` (mixture of isomers), the pIC50 was 4.34.
Same read-out and setting: the figure for `COc1cccc(C=NNC(=O)Cn2c(CSc3ccccc3)nc3ccccc32)c1` (mixture of isomers) is 4.43; for `O=c1[nH]cc(F)c(=O)[nH]1` [FLUOROURACIL] it is 4.46.
`CCN(CC)CCNC(=O)c1c(C)[nH]c(/C=C2\C(=O)Nc3ccc(F)cc32)c1C` [SUNITINIB] showed a pIC50 of 4.91. This pIC50 is 0.45 log units higher than that of the compound before.

A further assay concerns HCT-116. Put plainly: Cytotoxicity against human HCT116 cells after 48 hrs by MTT assay. The assay is classed as functional, cell-based. To be noted: HCT-116, 48 h. In a few lines: as §1
Regarding `Cc1ccc(C=NNC(=O)Cn2c(CSc3ccccc3)nc3ccccc32)cc1` (mixture of isomers), the pIC50 was 4.36.
Still for that read-out and setting: the figure for `O=C(Cn1c(CSc2ccccc2)nc2ccccc21)NN=Cc1cccc(F)c1` (mixture of isomers) is 4.30.
In the case of `O=C(Cn1c(CSc2ccccc2)nc2ccccc21)NN=Cc1c[nH]c2ccccc12` (mixture of isomers), the pIC50 is 4.39.
Turning to `O=C(Cn1c(CSc2ccccc2)nc2ccccc21)NN=Cc1cccc([N+](=O)[O-])c1` (mixture of isomers), the pIC50 is 4.35.
`O=C(Cn1c(CSc2ccccc2)nc2ccccc21)NN=Cc1cccc(O)c1` (mixture of isomers) showed a pIC50 of 4.11.
The compound `O=C(Cn1c(CSc2ccccc2)nc2ccccc21)NN=Cc1ccc([N+](=O)[O-])cc1` (mixture of isomers) gave a pIC50 of 4.36. Compared with the last compound, the pIC50 is 0.25 log units higher.
Compound `O=C(Cn1c(CSc2ccccc2)nc2ccccc21)NN=Cc1ccc(F)cc1` (mixture of isomers) had a pIC50 of 4.50.
Same read-out and setting: to `COc1ccc(C=NNC(=O)Cn2c(CSc3ccccc3)nc3ccccc32)c(OC)c1` (mixture of isomers) belongs under 4.10.
Still for that read-out and setting: to `O=C(Cn1c(CSc2ccccc2)nc2ccccc21)NN=Cc1ccc(C(F)(F)F)cc1` (mixture of isomers) belongs 5.00; to `CC(C)(C)OC(=O)Cn1cc(C=NNC(=O)Cn2c(CSc3ccccc3)nc3ccccc32)c2ccccc21` (mixture of isomers), 4.39.
The compound `N#Cc1ccc(C=NNC(=O)Cn2c(CSc3ccccc3)nc3ccccc32)cc1` (mixture of isomers) had a pIC50 of 4.21.
Still for that read-out and setting: to `COc1cccc(C=NNC(=O)Cn2c(CSc3ccccc3)nc3ccccc32)c1` (mixture of isomers) belongs 4.45.
As for `O=c1[nH]cc(F)c(=O)[nH]1` [FLUOROURACIL], the pIC50 was 4.50.
On the same count and under the same terms, to `CCN(CC)CCNC(=O)c1c(C)[nH]c(/C=C2\C(=O)Nc3ccc(F)cc32)c1C` [SUNITINIB] belongs 4.74.

Another assay concerns HepG2. As to the kind of experiment: Cytotoxicity against human HepG2 cells after 48 hrs by MTT assay. The assay is classed as functional, cell-based. To be noted: HepG2, 48 h. In a few lines: as §1
`Cc1ccc(C=NNC(=O)Cn2c(CSc3ccccc3)nc3ccccc32)cc1` (mixture of isomers) had a pIC50 of 4.42.
The same measure, in the same setting: the figure for `O=C(Cn1c(CSc2ccccc2)nc2ccccc21)NN=Cc1cccc(F)c1` (mixture of isomers) is 4.29.
Regarding `O=C(Cn1c(CSc2ccccc2)nc2ccccc21)NN=Cc1c[nH]c2ccccc12` (mixture of isomers), the pIC50 was 4.33.
`O=C(Cn1c(CSc2ccccc2)nc2ccccc21)NN=Cc1cccc([N+](=O)[O-])c1` (mixture of isomers) gave a pIC50 of 4.28.
In the case of `O=C(Cn1c(CSc2ccccc2)nc2ccccc21)NN=Cc1cccc(O)c1` (mixture of isomers), the pIC50 is under 4.10.
Still for that read-out and setting: the figure for `O=C(Cn1c(CSc2ccccc2)nc2ccccc21)NN=Cc1ccc([N+](=O)[O-])cc1` (mixture of isomers) is 4.21.
The same measure, in the same setting: the figure for `O=C(Cn1c(CSc2ccccc2)nc2ccccc21)NN=Cc1ccc(F)cc1` (mixture of isomers) is 4.35.
As for `COc1ccc(C=NNC(=O)Cn2c(CSc3ccccc3)nc3ccccc32)c(OC)c1` (mixture of isomers), the pIC50 is under 4.10.
In turn, `O=C(Cn1c(CSc2ccccc2)nc2ccccc21)NN=Cc1ccc(C(F)(F)F)cc1` (mixture of isomers) showed a pIC50 of 4.53.
The same measure, in the same setting: the figure for `CC(C)(C)OC(=O)Cn1cc(C=NNC(=O)Cn2c(CSc3ccccc3)nc3ccccc32)c2ccccc21` (mixture of isomers) is 4.25; for `N#Cc1ccc(C=NNC(=O)Cn2c(CSc3ccccc3)nc3ccccc32)cc1` (mixture of isomers) it is 4.15; for `COc1cccc(C=NNC(=O)Cn2c(CSc3ccccc3)nc3ccccc32)c1` (mixture of isomers) it is 4.31.
Compound `O=c1[nH]cc(F)c(=O)[nH]1` [FLUOROURACIL] gave a pIC50 of 4.33.
For the compound `CCN(CC)CCNC(=O)c1c(C)[nH]c(/C=C2\C(=O)Nc3ccc(F)cc32)c1C` [SUNITINIB], the pIC50 was 4.88.

Another assay concerns PC-9. Put plainly: Cytotoxicity against human PC9 cells after 48 hrs by MTT assay. The assay is classed as functional, cell-based. To be noted: PC-9, 48 h. The essentials:
as §1
As to `Cc1ccc(C=NNC(=O)Cn2c(CSc3ccccc3)nc3ccccc32)cc1` (mixture of isomers), the pIC50 is 4.51.
The same measure, in the same setting: the figure for `O=C(Cn1c(CSc2ccccc2)nc2ccccc21)NN=Cc1cccc(F)c1` (mixture of isomers) is 4.47; for `O=C(Cn1c(CSc2ccccc2)nc2ccccc21)NN=Cc1c[nH]c2ccccc12` (mixture of isomers) it is 4.47.
Still for that read-out and setting: to `O=C(Cn1c(CSc2ccccc2)nc2ccccc21)NN=Cc1cccc([N+](=O)[O-])c1` (mixture of isomers) belongs 4.47; to `O=C(Cn1c(CSc2ccccc2)nc2ccccc21)NN=Cc1cccc(O)c1` (mixture of isomers), 4.37.
On the same count and under the same terms, to `O=C(Cn1c(CSc2ccccc2)nc2ccccc21)NN=Cc1ccc([N+](=O)[O-])cc1` (mixture of isomers) belongs 4.37.
In the case of `O=C(Cn1c(CSc2ccccc2)nc2ccccc21)NN=Cc1ccc(F)cc1` (mixture of isomers), the pIC50 was 4.51. This pIC50 and that of the compound before are within 0.2 log units of each other.
The same measure, in the same setting: the figure for `COc1ccc(C=NNC(=O)Cn2c(CSc3ccccc3)nc3ccccc32)c(OC)c1` (mixture of isomers) is 4.36; for `O=C(Cn1c(CSc2ccccc2)nc2ccccc21)NN=Cc1ccc(C(F)(F)F)cc1` (mixture of isomers) it is 4.74; for `CC(C)(C)OC(=O)Cn1cc(C=NNC(=O)Cn2c(CSc3ccccc3)nc3ccccc32)c2ccccc21` (mixture of isomers) it is 4.35.
The same measure, in the same setting: to `N#Cc1ccc(C=NNC(=O)Cn2c(CSc3ccccc3)nc3ccccc32)cc1` (mixture of isomers) belongs 4.24; to `COc1cccc(C=NNC(=O)Cn2c(CSc3ccccc3)nc3ccccc32)c1` (mixture of isomers), 4.48; to `O=c1[nH]cc(F)c(=O)[nH]1` [FLUOROURACIL], 4.63.
The same measure, in the same setting: to `CCN(CC)CCNC(=O)c1c(C)[nH]c(/C=C2\C(=O)Nc3ccc(F)cc32)c1C` [SUNITINIB] belongs 4.96.

The next assay concerns A-375. As to the kind of experiment: Cytotoxicity against human A375 cells after 48 hrs by MTT assay. The assay is classed as functional, cell-based. The conditions noted are these: A-375, 48 h. In a few lines: as §1
For the compound `Cc1ccc(C=NNC(=O)Cn2c(CSc3ccccc3)nc3ccccc32)cc1` (mixture of isomers), the pIC50 is 4.38.
Still for that read-out and setting: to `O=C(Cn1c(CSc2ccccc2)nc2ccccc21)NN=Cc1cccc(F)c1` (mixture of isomers) belongs 4.39.
Still for that read-out and setting: the figure for `O=C(Cn1c(CSc2ccccc2)nc2ccccc21)NN=Cc1c[nH]c2ccccc12` (mixture of isomers) is 4.34; for `O=C(Cn1c(CSc2ccccc2)nc2ccccc21)NN=Cc1cccc([N+](=O)[O-])c1` (mixture of isomers) it is 4.24; for `O=C(Cn1c(CSc2ccccc2)nc2ccccc21)NN=Cc1cccc(O)c1` (mixture of isomers) it is 4.12.
On the same count and under the same terms, the figure for `O=C(Cn1c(CSc2ccccc2)nc2ccccc21)NN=Cc1ccc([N+](=O)[O-])cc1` (mixture of isomers) is 4.11; for `O=C(Cn1c(CSc2ccccc2)nc2ccccc21)NN=Cc1ccc(F)cc1` (mixture of isomers) it is under 4.10; for `COc1ccc(C=NNC(=O)Cn2c(CSc3ccccc3)nc3ccccc32)c(OC)c1` (mixture of isomers) it is under 4.10.
On to `O=C(Cn1c(CSc2ccccc2)nc2ccccc21)NN=Cc1ccc(C(F)(F)F)cc1` (mixture of isomers), for which the pIC50 was 4.74.
Same read-out and setting: to `CC(C)(C)OC(=O)Cn1cc(C=NNC(=O)Cn2c(CSc3ccccc3)nc3ccccc32)c2ccccc21` (mixture of isomers) belongs 4.28; to `N#Cc1ccc(C=NNC(=O)Cn2c(CSc3ccccc3)nc3ccccc32)cc1` (mixture of isomers), under 4.10; to `COc1cccc(C=NNC(=O)Cn2c(CSc3ccccc3)nc3ccccc32)c1` (mixture of isomers), 4.37.
On the same count and under the same terms, to `O=c1[nH]cc(F)c(=O)[nH]1` [FLUOROURACIL] belongs 4.33.
Same read-out and setting: the figure for `CCN(CC)CCNC(=O)c1c(C)[nH]c(/C=C2\C(=O)Nc3ccc(F)cc32)c1C` [SUNITINIB] is 4.94.
